thrombin 1536 = human alpha-thrombin inhibitors, primary screen, counter-screen for coagulation protease inhibitor project, biochemical, 1536-well, fluorogenic AMC substrate | Prothrombin (Homo sapiens), P00734 | Boc-VPR-AMC fluorogenic substrate cleavage | inhibition, % at 5 µM | 220,000 tested, 0.26% active | AID 1046, 2008;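 active means inhibition at or above 40%; inactive means inhibition below 40%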;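 further: 0% = enzyme with no compound and 100% = wells without enzyme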
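Test system: human alpha-thrombin; medium: pH 7.5 Tris-saline with Tween 20; times: reaction at room temperature; signal: AMC fluorescence at 355 nm excitation and 460 nm emission; also added: Boc-VPR-AMC substrate, 15 µM final; dosing: one concentration per compound, 5 µM, with 0.2% DMSO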
AHR activator = AHR activators, primary screen, cell-based, luminescence, luciferase reporter, human; activation, % at 5 µM; Aryl hydrocarbon receptor (Homo sapiens), P35869; AHR-responsive luciferase reporter cells; 320,000 tested, 2.5% active; in the data active means activation above about 47%;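 further: 0% = vehicle wells and 100% = reference agonist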
FXIIa inh 1536 = human FXIIa protease inhibitors, primary screen, biochemical, 1536-well. purified FXIIa, Boc-QGR-AMC fluorogenic substrate, 2 h. inhibition, % at 5 µM. 220,000 tested, 0.3% active. AID 800, 2007; in the data active means inhibition above about 40%;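 further: 0% = enzyme with no compound and 100% = blank without enzyme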
Target sequence (P00748 20-372 limits assumed): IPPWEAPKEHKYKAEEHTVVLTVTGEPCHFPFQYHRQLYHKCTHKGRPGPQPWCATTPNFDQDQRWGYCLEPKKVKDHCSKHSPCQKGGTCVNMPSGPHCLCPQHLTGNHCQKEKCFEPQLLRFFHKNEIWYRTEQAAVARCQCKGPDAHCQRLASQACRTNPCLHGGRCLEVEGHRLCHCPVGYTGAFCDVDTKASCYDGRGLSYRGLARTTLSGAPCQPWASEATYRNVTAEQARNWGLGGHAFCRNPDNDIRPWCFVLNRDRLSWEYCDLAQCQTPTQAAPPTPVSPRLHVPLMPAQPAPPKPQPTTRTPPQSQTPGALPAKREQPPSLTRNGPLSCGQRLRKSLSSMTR
Target sequence (P00748 373-615 limits assumed): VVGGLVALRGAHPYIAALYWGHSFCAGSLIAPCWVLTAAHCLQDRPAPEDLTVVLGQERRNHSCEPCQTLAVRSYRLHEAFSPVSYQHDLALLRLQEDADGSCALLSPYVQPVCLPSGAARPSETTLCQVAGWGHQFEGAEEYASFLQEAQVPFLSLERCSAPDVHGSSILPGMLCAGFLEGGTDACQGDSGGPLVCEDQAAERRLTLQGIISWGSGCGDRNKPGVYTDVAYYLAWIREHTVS
FXIa inh 1536 = human FXIa protease inhibitors, primary screen, biochemical, 1536-well; 220,000 tested, 0.14% active; Coagulation factor XI (Homo sapiens), P03951; purified FXIa, Boc-Glu-Ala-Arg-AMC fluorogenic substrate; inhibition, % at 5 µM;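 active means inhibition of at least 40%; inactive means inhibition below 40%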;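 further: fluorescence of freed AMC excited at 355 nm; 0% = enzyme without compound and 100% = no enzyme blank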
STAT3 act = IL-6 driven STAT3 reporter potentiators, primary screen, U3A cells, luciferase, luminescence, MLSCN library; IL-6 STAT3-luciferase reporter; 100% = signal with IL-6 EC80 alone; activation (% of control), % at 5.6 µM; 190,000 tested, 0.91% active; AID 871, 2007;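 active means activation above the screen-wide mean of compound activation plus 3 SD, cut at about 130% in these data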;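 further: 0% = background luminescence of wells with medium and substrate only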
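Material: human U3A cells carrying STAT3-luciferase construct. Measured by: reporter luminescence signal. Timing: compound 1 h, then IL-6 6 h at 37 °C.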
KLK5 inh = human KLK5 protease inhibitors, primary screen, biochemical, 1536-well. Kallikrein-5 (Homo sapiens), Q9Y337. recombinant hK5, fluorogenic AMC substrate cleavage. inhibition, % at 5 µM. 210,000 tested, 0.59% active;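 active means inhibition of 40% or more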;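 further: 0% = enzyme controls without compound and 100% = no-enzyme blanks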
* marks the source's active call; other numbers are inactive results; / = not tested or not shown. Shown are actives, neighbours in structure and some others; about 3.5% of the full set was active somewhere.

SMILES | thrombin 1536 | AHR activator | FXIIa inh 1536 | FXIa inh 1536 | STAT3 act | KLK5 inh
CCCCOC(=O)c1ccc(NC(=O)C(=O)NCc2ccco2)cc1 | -10 | 2 | 99* | -2 | 94 | -2
COc1ccccc1Nc1nc(-c2sc(NC(=O)c3cccc(Cl)c3)nc2C)cs1 | 3 | 32 | 8 | 0 | 92 | -13
CC(C)c1ccccc1NC(=O)COC(=O)c1cccnc1 | / | -1 | / | / | / | /
C=CC[C@@H]1C=C[C@H](O/N=C/c2ccc(C(=O)N3[C@H](c4ccc(C)cc4)[C@@H](C)CC[C@H]3C(=O)OC)cc2)[C@@H](CO)O1 | -3 | 2 | 10 | 2 | 110 | -11
CCC(C)(C)C1CCC(=NNC(=S)Nc2ccccc2)CC1 (stereo unspecified) | -4 | 6 | 4 | -3 | 93 | -15
O=C(Nc1ccc(Cl)c(NC(=O)c2cccs2)c1)c1ccco1 | / | 75* | / | / | / | /
Cc1ccccc1/C=C1\SC(=S)N(/N=C/c2cc([N+](=O)[O-])ccc2O)C1=O | 56* | 0 | 13 | 2 | 94 | 5
Cc1cc(N2CCN(c3ccccc3)CC2)nc(-c2ccccc2)n1 | 83* | -13 | 23 | 3 | 79 | 65*
COc1ccc(C2Nc3ccccc3NC3=C2C(=O)CC(C)(C)C3)cc1OC (stereo unspecified) | / | 1 | / | / | / | /
O=C(N/N=C/c1ccc2c(c1)OCO2)c1cccnc1 | / | 55* | / | / | / | /
Cc1cc(/C=C(\C#N)C(=O)NCc2ccco2)c(C)n1-c1cccnc1 | 0 | 70* | 6 | 1 | / | 1
COC(=O)Cc1c(C)nc2nc[nH]n2c1=O | 14 | -1 | 48* | -3 | 97 | 54*
O=C(NC(=S)Nc1ccccc1O)c1cncc(Br)c1 | / | 54* | / | / | / | /
CCCC(=O)Nc1nn(C)c2nc3ccc(C)cc3cc12 | / | 7 | / | / | / | /
CC(C)(C)c1ccc(C(=O)Cn2cnnc2C#N)cc1 | / | 2 | / | / | / | /
Cc1ccc(-n2[nH]c(C)c(C=Nc3ccc(Br)cn3)c2=O)cc1 | -8 | 71* | 9 | 1 | 114 | 3
Cc1onc(-c2ccccc2)c1C(=O)Nc1nnc(CC(C)(C)C)s1 | / | 0 | / | / | / | /
O=C(NCc1ccccc1)C1=C[C@@H](c2coc3ccccc3c2=O)C[C@@H](OCCCCO)O1 | 41* | -2 | 14 | 1 | / | 6
Cc1ccc(-n2nc3c(N4CCC(C(=O)NCc5cccc(F)c5)CC4)nnc(C)c3c2C)cc1 | / | -1 | / | / | / | /
COC(=O)c1cnc(SCC(=O)c2ccccc2)n1C | / | 4 | / | / | / | /
CCOC(=O)CCCc1c[nH]c2ccccc12 | -5 | 3 | -9 | 12 | 87 | -17
CC(=O)Nc1ccnc(-c2cccnc2)n1 | 1 | 3 | 4 | 4 | 97 | -4
Cc1cc(C)c(C(=O)COc2cccnc2[N+](=O)[O-])cc1C | -1 | -2 | 8 | 5 | 95 | -18
COc1ccc(-c2cc(C(F)(F)F)c(C#N)c(SCC(=O)O)n2)cc1OC | 9 | 11 | 18 | 35 | / | 48*
C/C(=N\NC(=O)CC1N=C(Cc2ccccc2)NNC1=O)c1ccncc1 (stereo unspecified) | -2 | 57* | 4 | 10 | / | 1
SMILES | thrombin 1536 | AHR activator | FXIIa inh 1536 | FXIa inh 1536 | STAT3 act | KLK5 inh
Cn1nc(-c2ccc(Cl)cc2)c2cc(C(=O)N3CCOCC3)sc21 | -10 | 55* | 6 | -2 | 122 | -21
O=C(NCCS(=O)(=O)NCc1ccc2c(c1)OCO2)c1ccccc1 | / | -3 | / | / | / | /
Cc1cc(C)cc(NC(=O)c2ccc(Cn3nc(C)c(Cl)c3C)o2)c1 | 21 | 14 | 31 | 4 | 97 | 120*
O=C(Nc1ccc2c(c1)OCO2)[C@@H]1[C@@H]2C(=O)N(C3CCCCC3)C(=O)[C@@H]2C2c3ccccc3C=CN21 (stereo partly specified) | 3 | 53* | 15 | 1 | 108 | -20
CCN(CC)C(=O)c1ccc(NS(=O)(=O)c2ccc(/C=C/C(=O)O)cc2)cc1 | / | 0 | 23 | 29 | 104 | 44*
CCOC(=O)N1CCC(Nc2ncnc3c2cnn3-c2ccc(C)cc2C)CC1 | 17 | -2 | 17 | 15 | 51 | 44*

Source: PubChem BioAssay (several laboratories)
